In ChEMBL document CHEMBL1649560, “Beta-lactamase-mediated beta-lactam resistance in Campylobacter species: prevalence of Cj0299 (bla OXA-61) and evidence for a novel beta-Lactamase in C. jejuni” (2009):

What was measured:
Type in all cases: functional
Campylobacter jejuni [1] = test: Antibacterial activity against bla gene-negative and nitrocefin reaction-negative beta-lactamase harboring Campylobacter jejuni isolate P850 by NCCLS agar doubling dilution method in presence of clavulanic acid
Method in brief: (§1)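 MICs of β-lactams by agar doubling dilution following the NCCLS (CLSI) Campylobacter Working Group procedure, with C. jejuni NCTC 11168 and C. coli NCTC 11366 as controls. Isolates were from UK poultry flocks. β-Lactamase status was set by Cj0299 PCR (281-bp amplimer) and by a nitrocefin colour change of sonicated lysate within 5 min, or within 30 min on repeat.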

Campylobacter coli [2] = test: Antibacterial activity against Campylobacter coli by NCCLS agar doubling dilution method in presence of clavulanic acid
Method in brief: (§2)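 MICs by agar doubling dilution following the NCCLS (CLSI) Campylobacter Working Group procedure, applied to ampicillin- and amoxicillin-resistant isolates from UK chicken flocks (2000–2006). C. jejuni NCTC 11168 and C. coli NCTC 11366 served as control strains. Resistance was called at an ampicillin cutoff of 8 μg/ml. Other agents were judged against Enterobacteriaceae guidelines (BSAC, CLSI).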

Campylobacter coli [3] = test: Antibacterial activity against Campylobacter coli by NCCLS agar doubling dilution method; method in brief: as §2
Campylobacter jejuni [4] = test: Antibacterial activity against Campylobacter jejuni by NCCLS agar doubling dilution method in presence of clavulanic acid; method in brief: as §2
Campylobacter jejuni [5] = test: Antibacterial activity against bla gene-positive and nitrocefin reaction-positive beta-lactamase harboring Campylobacter jejuni isolate P285 by NCCLS agar doubling dilution method in presence of clavulanic acid
Method in brief: (§3)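 MICs by agar doubling dilution per the NCCLS (now CLSI) Campylobacter Working Group method. Isolates came from UK chicken flocks (feces, ceca or farm environment), 2000–2006. C. jejuni NCTC 11168 and C. coli NCTC 11366 served as control strains. The ampicillin resistance cutoff was 8 μg/ml; BSAC/CLSI Enterobacteriaceae guidelines were used for other agents.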

Campylobacter jejuni [6] = test: Antibacterial activity against bla gene-positive and nitrocefin reaction-negative beta-lactamase harboring Campylobacter jejuni isolate P1699 by NCCLS agar doubling dilution method in presence of clavulanic acid; method in brief: as §1
Campylobacter jejuni [7] = test: Antibacterial activity against Campylobacter jejuni isolate P1093 harboring blaOXA-61::cat gene by NCCLS agar doubling dilution method in presence of clavulanic acid
Method in brief: (§4)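 Agar doubling dilution MICs (NCCLS/CLSI Campylobacter Working Group method) against Cj0299-inactivated mutants. Mutants were made by transforming the C. jejuni isolate with pCI and selecting on Mueller-Hinton agar with 10 μg/ml chloramphenicol for 3–5 days. Chromosomal insertion was confirmed by PCR with Cj0299 and cat primers.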

Campylobacter coli [8] = test: Antibacterial activity against bla gene-positive and nitrocefin reaction-positive beta-lactamase harboring Campylobacter coli isolate P321 by NCCLS agar doubling dilution method in presence of clavulanic acid; method in brief: as §1
Campylobacter jejuni [9] = test: Antibacterial activity against bla gene-positive and nitrocefin reaction-positive beta-lactamase harboring Campylobacter jejuni isolate P305 by NCCLS agar doubling dilution method in presence of clavulanic acid; method in brief: as §3
Campylobacter jejuni [10] = test: Antibacterial activity against bla gene-negative and nitrocefin reaction-negative beta-lactamase harboring Campylobacter jejuni isolate P835 by NCCLS agar doubling dilution method in presence of clavulanic acid; method in brief: as §1
Campylobacter jejuni [11] = test: Antibacterial activity against bla gene-positive and nitrocefin reaction-positive beta-lactamase harboring Campylobacter jejuni isolate P286 by NCCLS agar doubling dilution method in presence of clavulanic acid; method in brief: as §3
Campylobacter coli [12] = test: Antibacterial activity against bla-positive and beta-lactamase-weakly positive Campylobacter coli isolate P1627 by NCCLS agar doubling dilution method in presence of clavulanic acid; method in brief: as §2
Campylobacter jejuni [13] = test: Antibacterial activity against bla gene-positive and nitrocefin reaction-negative beta-lactamase harboring Campylobacter jejuni isolate P1698 by NCCLS agar doubling dilution method in presence of clavulanic acid; method in brief: as §1
Campylobacter jejuni [14] = test: Antibacterial activity against bla gene-positive and nitrocefin reaction-positive beta-lactamase harboring Campylobacter jejuni isolate P1650 by NCCLS agar doubling dilution method in presence of clavulanic acid; method in brief: as §3
Campylobacter jejuni [15] = test: Antibacterial activity against bla gene-negative and nitrocefin reaction-negative beta-lactamase harboring Campylobacter jejuni isolate P1962 by NCCLS agar doubling dilution method in presence of clavulanic acid; method in brief: as §1
Campylobacter jejuni [16] = test: Antibacterial activity against Campylobacter jejuni isolate P270 harboring blaOXA-61::cat gene by NCCLS agar doubling dilution method in presence of clavulanic acid
Campylobacter jejuni [17] = test: Antibacterial activity against bla gene-negative and nitrocefin reaction-positive beta-lactamase harboring Campylobacter jejuni isolate P843 by NCCLS agar doubling dilution method in presence of clavulanic acid; method in brief: as §1
Campylobacter jejuni [18] = test: Antibacterial activity against bla gene-positive and nitrocefin reaction-positive beta-lactamase harboring Campylobacter jejuni isolate P338 by NCCLS agar doubling dilution method in presence of clavulanic acid; method in brief: as §3
Campylobacter jejuni [19] = test: Antibacterial activity against bla gene-positive and nitrocefin reaction-negative beta-lactamase harboring Campylobacter jejuni isolate NCTC 11168 by NCCLS agar doubling dilution method in presence of clavulanic acid; method in brief: as §1
Campylobacter jejuni [20] = test: Antibacterial activity against bla gene-positive and nitrocefin reaction-positive beta-lactamase harboring Campylobacter jejuni isolate P1093 by NCCLS agar doubling dilution method in presence of clavulanic acid; method in brief: as §1
Campylobacter jejuni [21] = test: Antibacterial activity against bla gene-positive and nitrocefin reaction-positive beta-lactamase harboring Campylobacter jejuni isolate P790 by NCCLS agar doubling dilution method in presence of clavulanic acid; method in brief: as §3
Campylobacter jejuni [22] = test: Antibacterial activity against Campylobacter jejuni by NCCLS agar doubling dilution method; method in brief: as §2
Campylobacter jejuni [23] = test: Antibacterial activity against bla gene-negative and nitrocefin reaction-positive beta-lactamase harboring Campylobacter jejuni isolate P854 by NCCLS agar doubling dilution method in presence of clavulanic acid; method in brief: as §1
Campylobacter jejuni [24] = test: Antibacterial activity against bla gene-positive and nitrocefin reaction-positive beta-lactamase harboring Campylobacter jejuni isolate P1618 by NCCLS agar doubling dilution method in presence of clavulanic acid; method in brief: as §1
Campylobacter jejuni [25] = test: Antibacterial activity against bla gene-positive and nitrocefin reaction-positive beta-lactamase harboring Campylobacter jejuni isolate P316 by NCCLS agar doubling dilution method in presence of clavulanic acid; method in brief: as §3
Campylobacter jejuni [26] = test: Antibacterial activity against bla gene-positive and nitrocefin reaction-positive beta-lactamase harboring Campylobacter jejuni isolate P1730 by NCCLS agar doubling dilution method in presence of clavulanic acid; method in brief: as §3
Campylobacter jejuni [27] = test: Antibacterial activity against Campylobacter jejuni isolate P338 harboring blaOXA-61::cat gene by NCCLS agar doubling dilution method in presence of clavulanic acid; method in brief: as §4
Campylobacter coli [28] = test: Antibacterial activity against bla gene-positive and nitrocefin reaction-positive beta-lactamase harboring Campylobacter coli isolate P1826 by NCCLS agar doubling dilution method in presence of clavulanic acid; method in brief: as §1

O=C(O)[C@H]1/C(=C/CO)O[C@@H]2CC(=O)N21 [CLAVULANIC ACID]
8 µg/mL: MIC90 (Campylobacter jejuni [4]) | MIC (Campylobacter jejuni [5]) | MIC (Campylobacter coli [8]) | MIC (Campylobacter jejuni [9]) | MIC (Campylobacter jejuni [11]) | MIC (Campylobacter jejuni [18]) | MIC90 (Campylobacter jejuni [22]) | MIC (Campylobacter jejuni [25]) | MIC (Campylobacter jejuni [26]) | MIC (Campylobacter coli [28])
32 µg/mL: MIC90 (Campylobacter coli [2]) | MIC90 (Campylobacter coli [3]) | MIC (Campylobacter jejuni [20])
4 µg/mL: MIC (Campylobacter jejuni [1]) | MIC50 (Campylobacter jejuni [4]) | MIC (Campylobacter jejuni [6]) | MIC (Campylobacter coli [12]) | MIC (Campylobacter jejuni [14]) | MIC (Campylobacter jejuni [17]) | MIC50 (Campylobacter jejuni [22]) | MIC (Campylobacter jejuni [23])
1 µg/mL: MIC (Campylobacter jejuni [13]) | MIC (Campylobacter jejuni [19]) | MIC (Campylobacter jejuni [27])
0.5 µg/mL: MIC (Campylobacter jejuni [7]) | MIC (Campylobacter jejuni [10]) | MIC (Campylobacter jejuni [15])
0.25 µg/mL: MIC (Campylobacter jejuni [16])
16 µg/mL: MIC50 (Campylobacter coli [2]) | MIC50 (Campylobacter coli [3]) | MIC (Campylobacter jejuni [21])
2 µg/mL: MIC (Campylobacter jejuni [24])
